LYP inh 2: inhibitors of human LYP (PTPN22) phosphatase | Q9Y2R2 | inhibition, % at 2 µM | recombinant LYP catalytic domain, DiFMUP fluorescence | 96,000 tested, 0.21% active;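 active means inhibition at 2 µM at or above a set limit, the screen mean plus 3 SD, cut at about 24% in these data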
Rev-RRE block: HIV Rev-RRE protein-RNA interaction inhibition. Rev peptide-RRE RNA binding, FRET. inhibition, % at 8 µM. P05866. 97,000 tested, 0.79% active;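 active means inhibition above the screen-wide mean plus 3 SD, cut at about 35% in these data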
Target sequence (P05866 whole entry, looked up): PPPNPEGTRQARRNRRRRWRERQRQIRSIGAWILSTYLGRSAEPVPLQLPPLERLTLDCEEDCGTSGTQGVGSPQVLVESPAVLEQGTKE
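Test system: labelled RRE RNA duplex and labelled Rev peptide. Times: 5 min compound–RNA preincubation, then 15 min with peptide, 25 °C. Doses: single-dose 8 µM. Measured by: FRET, excitation 480 nm, emission 540 nm donor and 671 nm acceptor. Measure: % inhibition of FRET ratio versus controls.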
EphB4 ephrin blk: blocks human EphB4 binding to ephrin-B2. P54760. EphB4 LBD / TNYL-RAW-Alexa532 peptide, fluorescence polarization. inhibition, % at 7 µM. 97,000 tested, 0.15% active. AID 720;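 active means inhibition above the screen-wide mean inhibition plus 3 SD, cut at about 15% in these data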
PTPN22 act: activators of human LYP (PTPN22) phosphatase; activation, % at 2 µM; AID 697; 96,000 tested, 0.11% active; Q9Y2R2; recombinant LYP, DiFMUP fluorescence; 0 = plate median, 100 = signal doubled;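 active means activation at 2 µM above a set limit, the mean plus 5 SD, cut at about 37% in these data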
Numbers stand for hits; . = inactive; [ ] = another dose, or the depositor's remark. The list is not random: actives were taken first. Their share in the collection is about 1.3%.

SMILES	LYP inh 2	Rev-RRE block	EphB4 ephrin blk	PTPN22 act
Clc1ccc(C2=CC(c3ccco3)n3ncnc3N2)cc1 (configuration not stated)	.	122[fluorescence artefact?]	.	.
CCn1c2ccccc2c2cc(NC(=O)c3ccc(Br)o3)ccc21	.	76	.	.
Cc1cc(N2CCN(c3ccccc3)CC2)nc(-n2nc(C)cc2C)n1	.	.	.	.
COc1ccc(-n2c(=O)c3c4c(sc3n3cnnc23)CC(C)CC4)cc1 (configuration not stated)	.	.	25	.
CC(=O)c1cc(NC(=O)c2cccc(C(F)(F)F)c2)c(=O)oc1/C=C/N(C)C	.	127[fluorescence artefact?]	.	.
OCCCc1nc2n(n1)C(c1ccccc1)C=C(c1ccc(F)cc1)N2 (configuration not stated)	.	.	.	.
O=c1cc(C(F)(F)F)nc(-n2[nH]c3c(c2=O)CCCC3)[nH]1	.	67	.	.
COc1ccc(C2NC3=C(CCCC3)C(C#N)(C#N)C2(C#N)C#N)cc1 (configuration not stated)	.	46	.	.
CCCCC1OC23CCCCC2C(C#N)(C(=N)O3)C1(C#N)C#N (configuration not stated)	.	.	.	.
O=[N+]([O-])c1ccc(N2CCN(S(=O)(=O)c3ccc(Cl)cc3)CC2)cc1NCc1cccnc1	24	.	.	.
Cc1ccccc1CS(=O)(=O)CCC(=O)N1CCN(c2ccc(N3CCOCC3)nn2)CC1	.	.	.	.
Cc1ccc(NC(=O)CN2C(=O)S/C(=C/c3ccc(-c4cc(C(=O)O)ccc4C)o3)C2=O)cc1C	35	.	.	.
CCOC(=O)c1c(-c2ccccc2)nc2c(C)cccn12	.	.	.	.
O=C(NCCCc1ccccc1)C1CC(=O)N(c2ccc3c(c2)OCCO3)C1 (configuration not stated)	.	.	.	.
CCCCCCCCOc1ccc(C2OC34CCCCC3C(C#N)(C#N)C2(C#N)C(=N)O4)cc1 (configuration not stated)	.	43	.	.
O=c1c(-c2nnc(SCc3ccc(Cl)cc3Cl)o2)cccn1Cc1ccccc1	25	.	.	.
CCc1noc(C)c1C(=O)Nc1nc(-c2ccc(Cl)cc2Cl)c(C)s1	.	.	.	.
N#C/C(=C\c1ccc(N2CCCC2)c([N+](=O)[O-])c1)c1nc2ccccc2[nH]1	.	37	.	.
CCCCOC(=O)C1=C(C)Nc2ncnn2C1c1cccc(OC)c1OC (configuration not stated)	.	.	.	.
COc1cccc(/C=C2/CN(C)CC3=C2OC(N)=C(C#N)C3c2cccc(OC)c2)c1 (configuration not stated)	.	55	.	.
CCOc1ccc(C2C=C(c3ccc(C)cc3)Nc3ncnn32)cc1 (configuration not stated)	.	.	.	.
O=C(O)c1ccccc1-c1ccc(/C=c2\sc3nc4cc(Br)cnc4n3c2=O)o1	.	99[fluorescence artefact?]	.	.
CCn1c(SCC(=O)Nc2sc3c(c2C#N)CCCC3)nnc1-c1ccncc1	.	.	17	.
CC1Cc2nc(SCC(=O)Nc3nc4ccccc4s3)n(C)c(=O)c2S1 (configuration not stated)	.	.	.	.
Cn1c(=O)c2c(nc(N3CCOCC3)n2Cc2c(F)cccc2Cl)n(C)c1=O	.	.	.	.
SMILES	LYP inh 2	Rev-RRE block	EphB4 ephrin blk	PTPN22 act
O=C1CCCc2c1[nH]c1ccccc21	.	.	16	.
O=C(c1ccco1)c1cn(CC(=O)N2CCCCC2)c2ccccc12	.	.	.	.
CCc1nnc(NC(=O)c2sc3nc4cc(C)ccc4cc3c2N)s1	.	88[fluorescence artefact?]	.	.
O=C(Nc1ccc(-c2nc3ccc(NC(=O)c4cccs4)cc3[nH]2)cc1)c1cccs1	29	.	.	.
CCn1nc(C(=O)OCC(=O)c2cc(C)n(Cc3cccs3)c2C)c2ccccc2c1=O	24	.	.	.
Clc1ccc(CSc2nnc(-c3ccncc3)o2)c(Cl)c1	.	.	.	.
Cc1ccc(-n2ncc3c(=O)n(CC(=O)N4CCCCCC4)cnc32)cc1	.	.	16	.
COc1ccc(/C(O)=C/c2nc3ccccc3n(-c3ccccc3)c2=O)cc1	.	78	.	.
COc1ccc(C2=CC(c3c(C)nn(-c4ccccc4)c3Cl)n3nnnc3N2)cc1OC (configuration not stated)	.	51	.	.
O=C1c2ccccc2S(=O)(=O)N1CCOc1ccc(F)cc1	.	.	.	.
CCN(CC)c1ccc(C=Nc2ccc(C)cc2)c(O)c1	.	.	.	.
CCN(CC)c1ccc(NC(=O)COC(=O)c2ccc3ccccc3n2)cc1	.	.	.	.
CCCN1C(=O)/C(=C/c2c(NCCCOCC)nc3c(C)cccn3c2=O)SC1=S	.	76	.	.
COc1ccc(/C=C2/C(=O)N=C(N)N2C)cc1OC	.	.	.	.
N#Cc1c(NC(=O)CSc2nnc(-c3ccncc3)n2CC2CCCO2)sc2c1CCCC2 (configuration not stated)	.	.	.	.
Cc1ccc(/C(C#N)=C\c2ccc(N3CCOCC3)o2)cc1	.	96[fluorescence artefact?]	.	.
Cc1ccc2nc(/C(C#N)=C\c3ccc(N4CCOCC4)o3)[nH]c2c1	.	135[fluorescence artefact?]	.	.
CCCSc1nc(N)nc(-c2cccs2)c1C#N	.	.	.	.
COc1cc([C@@H]2[C@H]3CNCC=C3C(C#N)=C(N)C2(C#N)C#N)ccc1OC(C)C	.	50	.	.
Cc1cc(C)n2nc(SCc3cc(=O)oc4cc(O)ccc34)nc2n1	29	.	.	.
Cn1cccc1/C=N/n1cnnc1	.	.	.	.
Cc1cc(C)nc(N2CCCC(C(=O)NCc3ccccc3)C2)n1 (configuration not stated)	.	.	29	.
O=C1S/C(=C/c2ccc(N3CCOCC3)o2)C(=O)N1Cc1c(F)cccc1Cl	.	126[fluorescence artefact?]	.	.
CCOC(=O)c1c(C)sc2c1N(C(C)=O)c1cc(Cl)ccc1S2	.	.	.	.
CC(C)N(C(=O)COc1ccc(Br)cc1Cl)C(C)C	.	.	.	.
SMILES	LYP inh 2	Rev-RRE block	EphB4 ephrin blk	PTPN22 act
CCOc1ccc(C(=O)NCc2cccnc2)cc1	.	.	.	.
Oc1ccc(Nc2nc3ccccc3nc2Nc2ccc(O)cc2)cc1	.	.	.	.
Cc1n(CC(O)COC2CCCCC2)c2ccccc2[n+]1C (configuration not stated)	.	.	.	.
COc1cc(C2C(C#N)=C(N)Oc3cc(N(C)C)ccc32)cc2c1OCO2 (configuration not stated)	.	92[fluorescence artefact?]	.	.
O=C(NC(Cc1ccccc1)c1nc2ccccc2[nH]1)C1CC(=O)N(c2ccc3c(c2)OCCO3)C1 (configuration not stated)	.	.	15	.
O=C1CCN2C=Nc3cccc4ccc1c2c34	.	130[fluorescence artefact?]	.	.
CN(C)c1ccc(CNC23CC4CC(CC(C4)C2)C3)cc1	.	.	.	.
COc1ccc(/C=C2/SC(c3ccc(C)cc3)=NC2=O)cc1OC	.	114[fluorescence artefact?]	.	.
O=C(CN1CCC(O)(c2ccc3c(c2)OCO3)CC1)OC1CCCCC1	.	.	.	.
CNc1ccc(Br)cc(C(=O)/C=C/c2ccc3c(c2)OCO3)c1=O	.	48	.	.
CC(=O)c1cc(NC(=O)c2ccc(Cl)cc2)c(=O)oc1/C=C/N(C)C	.	129[fluorescence artefact?]	.	.
CCOC(=O)C1=C(O)/C(=C/c2cc(OC)c(OC)c(OC)c2)N=C1C	.	.	.	.
Cn1cccc1/C=C1\CCC/C(=C\c2cccn2C)C1=O	.	136[fluorescence artefact?]	.	.

Source: PubChem (several laboratories)
